Assay results from ChEMBL document CHEMBL1129642, “Design, synthesis, and evaluation of 2 beta-alkenyl penam sulfone acids as inhibitors of beta-lactamases” (J Med Chem, 1996).
Active and inactive are the calls of the source. No cut-off for these calls is given here.

Tests used:
[1] = system: Bacillus licheniformis; assay: Compound was tested for inhibition of Bacillus licheniformis 749/C, class A of beta-Lactamases.; type: functional, organism-based
[2] = system: Pseudomonas aeruginosa; assay: Compound was tested for inhibition of Pseudomonas aeruginosa 18SH in combination with Ceftriaxone; type: functional
Outline: (§1)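 MICs determined by serial 2-fold dilution in Mueller-Hinton broth with an inoculum of approximately 10⁵ cfu/mL. The test compound was combined with ceftriaxone.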

[3] = system: Citrobacter freundii; assay: Compound was tested for inhibition of Citrobacter freundii 1928 in combination with Ceftriaxone; type: functional; outline: as §1
[4] = (§2) Compound was tested for inhibition of TEM-1, class A of beta-lactamases.; type: functional, Escherichia coli
[5] = (§3) Compound was tested for inhibition of pTEM-4 from Escherichia coli in combination with Ceftriaxone; type: functional; outline: as §1
[6] = (§4) Compound was tested for inhibition of pTEM-3 from Escherichia coli in combination with Ceftriaxone; type: functional; outline: as §1
[7] = system: Enterobacter cloacae; assay: Compound was tested for inhibition of Ent. cloacae 908R in combination with Ceftriaxone; type: functional; outline: as §1
[8] = (§5) Compound was tested for inhibition of TEM-3, class A of beta-lactamases.; type: functional, Escherichia coli
[9] = system: Citrobacter freundii; assay: Compound was tested for inhibition of Citrobacter freundii 1928 in combination with Ceftriaxone; Not active; type: functional, organism-based; outline: as §1
[10] = molecular target: Peptidoglycan D,D-transpeptidase MrdA (Escherichia coli K-12, UniProt P0AD65); assay: Compound was tested for inhibition of Penicillin-binding protein 2 from Escherichia coli.
Sequence of Peptidoglycan D,D-transpeptidase MrdA (P0AD65 whole entry): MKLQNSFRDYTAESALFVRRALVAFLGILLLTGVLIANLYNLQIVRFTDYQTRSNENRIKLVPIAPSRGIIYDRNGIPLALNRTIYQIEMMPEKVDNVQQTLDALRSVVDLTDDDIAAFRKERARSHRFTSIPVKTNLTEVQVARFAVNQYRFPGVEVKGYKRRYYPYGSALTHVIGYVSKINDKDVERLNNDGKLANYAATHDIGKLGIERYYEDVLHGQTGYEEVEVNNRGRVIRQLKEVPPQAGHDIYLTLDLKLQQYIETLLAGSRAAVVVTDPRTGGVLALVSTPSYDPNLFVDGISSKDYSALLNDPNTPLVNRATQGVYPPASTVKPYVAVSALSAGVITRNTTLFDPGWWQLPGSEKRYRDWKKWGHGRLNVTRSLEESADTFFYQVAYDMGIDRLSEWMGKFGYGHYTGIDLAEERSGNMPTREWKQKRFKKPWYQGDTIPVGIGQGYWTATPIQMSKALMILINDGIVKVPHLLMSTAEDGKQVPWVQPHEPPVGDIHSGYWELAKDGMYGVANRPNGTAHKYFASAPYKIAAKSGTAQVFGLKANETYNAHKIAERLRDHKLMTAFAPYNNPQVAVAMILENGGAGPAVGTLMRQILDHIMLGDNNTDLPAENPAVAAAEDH

[11] = system: Pseudomonas aeruginosa; assay: Compound was tested for inhibition of Pseudomonas aeruginosa 18SH in combination with Ceftriaxone (expressed in MIC).; type: functional, organism-based; outline: as §1
[12] = Compound was tested for inhibition of Penicillin-binding protein 1 from Staphylococcus aureus (Schoch).
[13] = as §2; design: species or system Escherichia coli
[14] = (§6) Compound was tested for inhibition of pTEM-4 from Escherichia coli in combination with Ceftriaxone (not active).; outline: as §1
[15] = (§7) Compound was tested for inhibition of pTEM-3 from Escherichia coli in combination with Ceftriaxone (expressed in MIC).; outline: as §1
[16] = molecular target: Penicillin-binding protein 4 (Staphylococcus aureus, UniProt P72355); assay: Compound was tested for inhibition of Penicillin-binding protein 4 from Staphylococcus aureus (Schoch).
[17] = molecular target: Beta-lactamase (Escherichia coli K-12, UniProt P00811); assay: Compound was tested for inhibition of Escherichia coli AmpC, class C of Beta-lactamase
Sequence of Beta-lactamase (Escherichia coli K-12, UniProt P00811) (P00811 whole entry): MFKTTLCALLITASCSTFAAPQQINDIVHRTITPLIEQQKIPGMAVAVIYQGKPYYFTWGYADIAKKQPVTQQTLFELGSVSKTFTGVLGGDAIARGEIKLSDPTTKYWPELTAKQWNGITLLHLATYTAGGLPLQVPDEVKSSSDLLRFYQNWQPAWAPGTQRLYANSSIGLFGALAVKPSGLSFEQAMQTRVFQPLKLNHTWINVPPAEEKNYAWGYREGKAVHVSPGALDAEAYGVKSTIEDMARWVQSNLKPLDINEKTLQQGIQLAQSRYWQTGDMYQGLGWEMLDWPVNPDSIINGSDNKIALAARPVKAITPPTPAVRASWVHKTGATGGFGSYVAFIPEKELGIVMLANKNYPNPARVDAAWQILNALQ

[18] = system: Enterobacter cloacae; assay: Compound was tested for inhibition of Ent. cloacae 908R in combination with Ceftriaxone (expressed in MIC).; type: functional, organism-based; outline: as §1
[19] = molecular target: Beta-lactamase (Pseudomonas aeruginosa (strain ATCC 15692 / PAO1 / 1C / PRS 101 / LMG12228), UniProt P24735); assay: Compound was tested for inhibition of Pseudomonas aeruginosa 18SH, class C of Beta-lactamase
Sequence of Beta-lactamase (Pseudomonas aeruginosa (strain ATCC 15692 / PAO1 / 1C / PRS 101 / LMG12228), UniProt P24735) (P24735 whole entry): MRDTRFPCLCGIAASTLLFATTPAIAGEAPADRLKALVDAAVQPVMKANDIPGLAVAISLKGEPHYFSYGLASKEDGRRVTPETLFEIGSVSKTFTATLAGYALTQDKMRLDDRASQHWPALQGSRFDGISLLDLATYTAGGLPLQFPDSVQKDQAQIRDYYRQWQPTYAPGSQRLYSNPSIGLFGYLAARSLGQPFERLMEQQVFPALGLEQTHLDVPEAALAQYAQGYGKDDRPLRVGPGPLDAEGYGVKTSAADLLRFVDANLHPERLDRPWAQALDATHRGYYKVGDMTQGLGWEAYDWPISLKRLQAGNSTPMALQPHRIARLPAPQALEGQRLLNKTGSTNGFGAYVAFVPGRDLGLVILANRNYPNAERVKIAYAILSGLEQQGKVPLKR

[20] = molecular target: Beta-lactamase (Citrobacter freundii, UniProt P05193); assay: Compound was tested for inhibition of Citrobacter freundii 1928, class C of Beta-lactamase
Sequence of Beta-lactamase (Citrobacter freundii, UniProt P05193) (P05193 whole entry): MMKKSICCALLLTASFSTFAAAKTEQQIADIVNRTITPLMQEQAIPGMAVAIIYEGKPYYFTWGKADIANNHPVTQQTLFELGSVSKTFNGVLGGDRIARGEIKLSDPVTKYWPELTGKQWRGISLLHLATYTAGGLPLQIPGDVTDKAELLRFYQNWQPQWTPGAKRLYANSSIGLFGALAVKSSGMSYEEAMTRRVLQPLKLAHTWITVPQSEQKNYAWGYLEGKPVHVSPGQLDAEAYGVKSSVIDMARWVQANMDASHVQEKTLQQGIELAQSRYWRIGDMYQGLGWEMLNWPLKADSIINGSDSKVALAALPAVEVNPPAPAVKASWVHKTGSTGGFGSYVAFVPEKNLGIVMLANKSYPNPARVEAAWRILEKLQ

[21] = molecular target: Beta-lactamase (Bacillus licheniformis, UniProt P00808); assay: Compound was tested for inhibition of Bacillus licheniformis 749/C, class A of Beta-lactamase
Sequence of Beta-lactamase (Bacillus licheniformis, UniProt P00808) (P00808 whole entry): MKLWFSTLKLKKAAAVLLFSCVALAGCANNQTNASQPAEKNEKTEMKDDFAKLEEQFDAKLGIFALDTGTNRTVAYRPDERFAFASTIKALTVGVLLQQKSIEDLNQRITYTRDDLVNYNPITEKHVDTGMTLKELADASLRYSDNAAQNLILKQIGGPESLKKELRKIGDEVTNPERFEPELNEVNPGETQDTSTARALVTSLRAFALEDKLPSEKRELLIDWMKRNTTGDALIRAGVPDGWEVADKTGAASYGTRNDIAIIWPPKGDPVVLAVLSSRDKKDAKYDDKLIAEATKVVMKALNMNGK

[22] = as §5; design: species or system Escherichia coli
[23] = molecular target: T1, Penicillin-binding protein 1B (Escherichia coli K-12, UniProt P02919); assay: Compound was tested for inhibition of Penicillin-binding protein 1b from Escherichia coli.
T1 sequence (P02919 whole entry): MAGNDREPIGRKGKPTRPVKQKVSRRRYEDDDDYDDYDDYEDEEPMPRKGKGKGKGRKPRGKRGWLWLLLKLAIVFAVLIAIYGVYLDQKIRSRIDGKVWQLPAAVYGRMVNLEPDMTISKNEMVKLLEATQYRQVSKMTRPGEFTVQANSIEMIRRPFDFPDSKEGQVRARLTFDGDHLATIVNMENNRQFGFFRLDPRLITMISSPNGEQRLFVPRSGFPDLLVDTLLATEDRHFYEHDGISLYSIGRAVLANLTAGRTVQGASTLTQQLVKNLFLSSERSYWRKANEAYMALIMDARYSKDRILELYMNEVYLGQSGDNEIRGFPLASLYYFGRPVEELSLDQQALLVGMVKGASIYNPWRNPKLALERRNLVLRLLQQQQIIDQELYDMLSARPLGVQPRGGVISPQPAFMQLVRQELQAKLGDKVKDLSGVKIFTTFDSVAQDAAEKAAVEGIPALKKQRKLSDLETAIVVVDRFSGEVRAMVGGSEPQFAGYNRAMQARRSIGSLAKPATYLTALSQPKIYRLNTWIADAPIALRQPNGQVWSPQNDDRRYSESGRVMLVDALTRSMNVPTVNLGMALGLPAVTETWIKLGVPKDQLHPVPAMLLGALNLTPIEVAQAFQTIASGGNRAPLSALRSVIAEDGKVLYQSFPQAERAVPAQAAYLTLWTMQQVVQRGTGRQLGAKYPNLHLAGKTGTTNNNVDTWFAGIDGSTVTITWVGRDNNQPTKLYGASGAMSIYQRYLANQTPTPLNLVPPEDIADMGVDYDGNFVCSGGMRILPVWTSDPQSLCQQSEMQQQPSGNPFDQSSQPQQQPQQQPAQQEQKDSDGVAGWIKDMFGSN
Outline: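 Penicillin binding was assayed on membrane fragments from E. coli W3110 or S. aureus Schoch, using ¹⁴C-labeled benzylpenicillin as the probe. IC₅₀ values are reported in µM.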

[24] = system: Citrobacter freundii; assay: Compound was tested for inhibition of Citrobacter freundii 1928 in combination with Ceftriaxone (expressed in MIC).; type: functional, organism-based
[25] = system: Escherichia coli; assay: as §3; outline: as §1
[26] = Compound was tested for inhibition of Penicillin-binding protein 2x from Streptococcus pneumoniae
Outline: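 S. pneumoniae PBP 2x was assayed as recombinant soluble protein. IC₅₀ values are reported in µM.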

[27] = system: Escherichia coli; assay: as §4; outline: as §1
[28] = molecular target: Beta-lactamase L1 (Stenotrophomonas maltophilia, UniProt P52700); assay: Compound was tested for inhibition of Beta-lactamase from Xanthomonas maltophila 328
Sequence of Beta-lactamase L1 (P52700 whole entry): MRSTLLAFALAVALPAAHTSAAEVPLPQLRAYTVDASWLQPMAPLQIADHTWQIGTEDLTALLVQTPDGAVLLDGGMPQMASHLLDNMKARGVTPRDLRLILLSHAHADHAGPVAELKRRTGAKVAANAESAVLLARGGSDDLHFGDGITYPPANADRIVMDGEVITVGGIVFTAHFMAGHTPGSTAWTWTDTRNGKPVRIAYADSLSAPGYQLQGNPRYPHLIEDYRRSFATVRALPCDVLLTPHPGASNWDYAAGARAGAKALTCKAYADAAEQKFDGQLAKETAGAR

[29] = system: Escherichia coli; assay: Compound was tested for the half saturation constant derived from concentration dependence studies in Escherichia coli SHV-2.; type: organism-based
Outline: (§8)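 Purified β-lactamases (C. freundii 1928, E. coli SNO3, TEM-3, SHV-2) reacted with inhibitor. K_S is the half-saturation constant for forming the acyl-enzyme complex, taken from the concentration dependence of that reaction. It was obtained together with the acylation rate k_on and the acyl-enzyme breakdown rate k_off, using previously published kinetic methods.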

[30] = system: Escherichia coli; assay: Compound was tested for the half saturation constant derived from concentration dependence studies in Escherichia coli TEM-3.; type: organism-based; outline: as §8
[31] = system: Citrobacter freundii; assay: Compound was tested for the half saturation constant derived from concentration dependence studies in Citrobacter freundii; type: organism-based; outline: as §8
[32] = system: Escherichia coli; assay: Compound was tested for the half saturation constant derived from concentration dependence studies in Escherichia coli SNO3.; type: organism-based; outline: as §8
[33] = as §7; type: functional
[34] = as §6; type: functional

| IC50 [1] | MIC [2] | MIC [3] | IC50 [4] | MIC [7] | IC50 [8] | MIC [11] | IC50 [13] | IC50 [17] | MIC [18] | IC50 [19] | IC50 [20] | IC50 [21] | IC50 [22] | IC50 [23] | Structure (SMILES) | also measured |
| --- | --- | --- | --- | --- | --- | --- | --- | --- | --- | --- | --- | --- | --- | --- | --- | --- |
| 1.7 µM | 16 µg/mL | 4 µg/mL | 12 µM | 8 µg/mL | 0.22 µM |  |  |  |  |  |  |  |  |  | C[C@]1(/C=C/c2nnco2)[C@H](C(=O)[O-])N2C(=O)C[C@H]2S1(=O)=O.[Na+] | MIC [5]: 2 µg/mL; MIC [6]: 0.5 µg/mL |
|  | > 16 µg/mL | 16 µg/mL |  | 16 µg/mL |  |  | 13 µM | 2.7 µM |  | 8.9 µM | 0.41 µM | 0.54 µM | 0.054 µM | > 10000 µM | C[C@]1(/C=C\c2cncs2)[C@H](C(=O)[O-])N2C(=O)C[C@H]2S1(=O)=O.[Na+] | MIC [25]: 4 µg/mL; IC50 [26]: 4.8 µM; MIC [27]: 0.5 µg/mL |
|  | > 16 µg/mL | 8 µg/mL |  | 32 µg/mL |  |  | 19 µM | 46 µM |  | 15 µM | 1 µM | 2.3 µM | 0.092 µM | > 10000 µM | C[C@]1(/C=C\c2ccccn2)[C@H](C(=O)[O-])N2C(=O)C[C@H]2S1(=O)=O.[Na+] | IC50 [12]: 15 µM; MIC [25]: 4 µg/mL; IC50 [16]: 15 µM; IC50 [26]: 4.5 µM; MIC [27]: 1 µg/mL |

Further lines, the molecule ahead of its results:

| Structure (SMILES) | IC50 [1] | MIC [2] | MIC [3] | IC50 [4] | MIC [7] | IC50 [8] | MIC [11] | IC50 [13] | IC50 [17] | MIC [18] | IC50 [19] | IC50 [20] | IC50 [21] | IC50 [22] | IC50 [23] | also measured |
| --- | --- | --- | --- | --- | --- | --- | --- | --- | --- | --- | --- | --- | --- | --- | --- | --- |
| C[C@]1(C=CC(N)=O)[C@H](C(=O)O)N2C(=O)C[C@H]2S1(=O)=O | 6 µM | 16 µg/mL |  | 13 µM | 8 µg/mL | 0.054 µM |  |  |  |  |  |  |  |  |  | MIC [5]: 0.5 µg/mL; NA [9]: inactive; MIC [6]: < 0.25 µg/mL |
| C[C@]1(/C=C/C[n+]2ccccc2)[C@H](C(=O)O)N2C(=O)C[C@H]2S1(=O)=O |  |  |  |  |  |  | > 16 µg/mL | 3.6 µM | 330 µM | 8 µg/mL | 75 µM | 16 µM | 1.8 µM | 0.14 µM | > 10000 µM | IC50 [10]: 297 µM; IC50 [12]: 15 µM; MIC [14]: 0.5 µg/mL; MIC [15]: 0.25 µg/mL; IC50 [16]: 15 µM |
| C[C@]1(/C=C\C#N)[C@H](C(=O)O)N2C(=O)C[C@H]2S1(=O)=O | 0.32 µM |  |  |  |  |  | 16 µg/mL |  |  | 4 µg/mL |  |  |  |  |  | MIC [24]: 2 µg/mL |
| C[C@]1(Cn2ccnn2)[C@H](C(=O)O)N2C(=O)C[C@H]2S1(=O)=O [TAZOBACTAM] |  |  |  |  |  |  |  |  |  |  |  |  |  |  |  | IC50 [28]: 4000 µM; Ks [29]: 5 µM; Ks [30]: 0.74 µM; Ks [31]: 110 µM; Ks [32]: 325 µM |
| CC(=O)/C=C\[C@@]1(C)[C@H](C(=O)O)N2C(=O)C[C@H]2S1(=O)=O | 3.9 µM |  |  | 10 µM |  | 0.42 µM | 32 µg/mL |  |  | 2 µg/mL |  |  |  |  |  | MIC [33]: 0.25 µg/mL; MIC [24]: 1 µg/mL; MIC [34]: 2 µg/mL |
